An excerpt weighted towards active compounds, which were near 1.3% of everything screened.
aDG glyco up – activators of alpha-DG glycosylation, primary screen, uHTS, Pro5-aDG cells, AlphaScreen. 0.22% of 360,000 active. activation, % at 10 µM. alpha-DG glycosylation AlphaScreen (IIH6); 0% Pro5, 100% B10-LARGE cell signal;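 active means activation of at least 8% versus controls, or a plate z-score of at least 8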;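 further: Pro5 are CHO cells carrying HIG-tagged alpha-DG that lacks glycosylation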
NRP1-CendR mod – modulators of CendR peptide binding to NRP-1, primary screen, biochemical, fluorescence polarization, uHTS | Neuropilin-1 (Homo sapiens), O14786 | FAM-RPARPAR peptide binding to NRP-1 | inhibition, % at 25 µM | 0.85% of 360,000 active | AID 602438, 2012;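 active means inhibition or corrected inhibition above about 18%, plus a signal ratio from 0.5 to 1.5, limit read from the data, passing the limit was not always enough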
Tn7 DDE FP – inhibitors of Tn7 peptide binding to fibrin DD(E), primary screen, biochemical, fluorescence polarization, human fibrin, Tn7 probe; Fibrinogen beta chain (Homo sapiens), P02675; FP displacement of FITC-Tn7 peptide from fibrin DD(E); 0% = median of compound wells per plate; inhibition, % at 8.3 µM; 0.13% of 370,000 active;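 active means inhibition above the mean of compounds falling within the control limits plus 3 SD of them, cut at about 14% in these data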
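Also added: labelled Tn7 tracer, 0.1 µM; Assay system: human fibrin DD(E) protein; Amount: 2 µM fibrin DD(E); Schedule: 10 min compound pre-incubation, 3 h probe incubation at room temperature; Repeats: one replicate per compound; Read-out basis: percent inhibition; Measured by: fluorescence polarization of the labelled Tn7 tracer.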
Tn6 DDE FP – inhibitors of Tn6 peptide binding to fibrin DD(E), primary screen, biochemical, fluorescence polarization, human fibrin, Tn6 probe. Fibrinogen beta chain (Homo sapiens), P02675. Fibrin DD(E) TRITC-Tn6 fluorescence polarization displacement. inhibition, % at 8.3 µM. 0.21% of 370,000 active;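 active means inhibition above a per-campaign cutoff: mean of compounds within control limits plus 3 SD, cut at about 15% in these data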
aDG conf – alpha-DG glycosylation enhancers, retest, confirmation, single concentration, Pro5-aDG cells; shares compounds with aDG glyco up; IIH6 AlphaLISA; scaled to LARGE-overexpressing B10 cells as 100%; activation, % at 10 µM (by protocol); 17% of 600 active; AID 651671, 2012;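 active means activation of at least 7% in one or more replicates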;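 further: cells exposed to compound for two days before detection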
Each line names hits and unclear results; the compound was inactive in the other large screens (follow-up assays come after a bar, where shown).

COc1ccc2cc(CN(C(=O)Nc3ccccc3)C3CCCC3)c(=O)[nH]c2c1	aDG glyco up 16 | aDG conf inactive
Nc1nc(Cl)cc(N2CCC(c3cc(-c4ccc(Cl)cc4Cl)n[nH]3)CC2)n1	aDG glyco up 11 | aDG conf inactive
Cc1cccc2cc(CN(CCCN(C)C)C(=S)NCCc3ccccc3)c(=O)[nH]c12	aDG glyco up 4.7 | aDG conf inactive
COCc1cc(N2CCN(C(=O)OC(C)(C)C)C[C@H]2C)ccc1Br	none (no result: aDG glyco up, NRP1-CendR mod)
Cc1cccc(N=C2NC(=O)CS2)c1	aDG glyco up 6.4 | aDG conf inactive
O=C(Nc1nnc(S(=O)(=O)N2CCOCC2)s1)c1ccc(F)cc1	aDG glyco up 8.7 | aDG conf inactive
Cc1cc(NC(=O)CSc2c3c(nc4ccccc24)CCC3)no1	aDG glyco up 8.2 | aDG conf inactive
COC(=O)[C@]12C[C@H](CC(=O)NCCc3ccccc3OC)C(=O)N(CCC3=CCCCC3)C1=C[C@H](COCc1ccccc1)O[C@@H]2C	none (no result: aDG glyco up, NRP1-CendR mod)
O=C(N[C@@H](Cc1cccnc1)C(=O)N1CCC[C@H]1C(=O)NCCc1ccccc1Cl)c1ccc(Cl)c(Cl)c1	none (no result: aDG glyco up, NRP1-CendR mod)
CCCCNC(=O)C[C@@H]1C(=O)N(CCc2ccc(Cl)cc2)/C2=C/CCCCC[C@@]21C(=O)OCC	none (no result: aDG glyco up, NRP1-CendR mod)
COc1cc(OC)cc(C(=O)NCc2ccc3c(c2)cc(C)n3C)c1	none
Cc1nc(NCCc2ccc(S(N)(=O)=O)cc2)c2c(C)c(C)sc2n1	aDG glyco up 8.2 | aDG conf inactive
O=C(Cn1nnc(N2CCCCC2)n1)NN=Cc1ccccc1O	none (no result: aDG glyco up, NRP1-CendR mod)
O=C(CSc1nnc(Cc2cccs2)n1-c1ccccc1)Nc1ccccc1-c1ccccc1	none (no result: aDG glyco up, NRP1-CendR mod)
Cc1cccc2nc(-c3cccc(NC(=O)c4ccc(Cl)cc4)c3)cn12	aDG glyco up 6.5 | aDG conf inactive
Clc1cccc(-c2nc3c4ccccc4ccn3c2CC2CCCCC2)c1	aDG glyco up 11 | aDG conf inactive
COc1ccc(-c2cc(-c3ccc(F)cc3)nc(N3CCN(C)CC3)n2)cc1	aDG glyco up 15 | aDG conf inactive
Cc1ccccc1C1CCC2(CC1)CCN(CC[C@@H](O)c1ccccc1)C2=O (some centres not stated)	none (no result: aDG glyco up, NRP1-CendR mod)
CC[C@]12c3[nH]c4ccc(Cl)cc4c3CCN1C(=O)[C@@H](CC(=O)NCCc1ccccn1)C[C@@H]2C(=O)N1CCN(C(=O)C2CC2)CC1	aDG glyco up 7.9 | aDG conf inactive
O=C(CCN1C(=O)c2ccccc2C1=O)NCc1ccc(Cl)cc1	aDG glyco up 2.7 | aDG conf inactive
Clc1ccc(-c2nc3c4ccccc4ccn3c2CC2CCCCC2)cc1	aDG glyco up 22 | aDG conf inactive
Oc1ccc(C[C@H]2CNC(=S)N2CC2CCCN2C[C@H](Cc2ccc(O)cc2)N2C[C@H](Cc3ccccc3)N(CC3CCCCC3)C2=S)cc1 (some centres not stated)	aDG glyco up 8.9 | aDG conf inactive
C[C@H]1CN([C@@H](C)CO)S(=O)(=O)c2ccc(Br)cc2O[C@H]1CN(C)C(=O)CN(C)C	aDG glyco up 10 | aDG conf inactive
Fc1ccc(-c2nc3c4ccccc4ccn3c2CC2CCCCC2)cc1	none
Cc1ccc(C2(c3noc(CN4CCC(c5ccncc5)CC4)n3)CCCC2)cc1	aDG glyco up 6.0 | aDG conf inactive
Cc1ccccc1CNS(=O)(=O)c1ccccc1[N+](=O)[O-]	none
Cc1noc(NS(=O)(=O)c2ccc(NC(=O)c3ccccc3NS(=O)(=O)c3ccc(F)cc3)cc2)c1C	none
CCN1CCN(Cc2ccc(NC(=O)c3ccc(C)c(NC(=O)C(=O)c4c[nH]c5ccccc45)c3)cc2C(F)(F)F)CC1	none
COc1ccc2cc(C(=O)N3CCCCCC3)sc(=O)c2c1OC	none
Cc1onc(-c2ccccc2)c1CNS(=O)(=O)c1ccccc1[N+](=O)[O-]	aDG glyco up 2.6 | aDG conf inactive
COc1ccc(C2NC(=S)N(Cc3ccc(Cl)cc3)C(C)=C2C(C)=O)cc1 (configuration not stated)	none (no result: aDG glyco up, NRP1-CendR mod)
